Measurements reported in ChEMBL document CHEMBL5096187, “Efficient Synthesis and Bioevaluation of Novel Dual Tubulin/Histone Deacetylase 3 Inhibitors as Potential Anticancer Agents” (J Med Chem, 2021).
pIC50: −log10 of the molar value.

Experiments:
B16-F10 [1] = test: Antiproliferative activity against mouse B16-F10 cells assessed as inhibition of cell viability measured for 48 hrs by microplate reader based MTT assay; type: functional; settings: B16-F10, 48 h
Outline: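 Cells grown in RPMI-1640 with 10% FBS and seeded at 5000 cells/well. After overnight attachment, compound was added in medium with 0.1% DMSO for 48 h at 37 °C. Read-out was MTT for HCT-116, B16-F10 and A549, and CCK-8 for Jurkat (0.5 mg/mL, 4 h), with absorbance at 570 nm. IC50 from nonlinear regression; at least three independent experiments.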

[2] = target: T1, Protein deacetylase HDAC6 (Homo sapiens, UniProt Q9UBN7); test: Inhibition of full length N-terminal GST-tagged human recombinant HDAC6 (1 to 1215 residues) expressed in Baculovirus infected Sf9 cells using Ac-Leu-Gly-Lys (Ac)-AMC as substrate pretreated for 5 mins followed by substrate addition and measured after 30 mins
T1 sequence (Q9UBN7 whole entry): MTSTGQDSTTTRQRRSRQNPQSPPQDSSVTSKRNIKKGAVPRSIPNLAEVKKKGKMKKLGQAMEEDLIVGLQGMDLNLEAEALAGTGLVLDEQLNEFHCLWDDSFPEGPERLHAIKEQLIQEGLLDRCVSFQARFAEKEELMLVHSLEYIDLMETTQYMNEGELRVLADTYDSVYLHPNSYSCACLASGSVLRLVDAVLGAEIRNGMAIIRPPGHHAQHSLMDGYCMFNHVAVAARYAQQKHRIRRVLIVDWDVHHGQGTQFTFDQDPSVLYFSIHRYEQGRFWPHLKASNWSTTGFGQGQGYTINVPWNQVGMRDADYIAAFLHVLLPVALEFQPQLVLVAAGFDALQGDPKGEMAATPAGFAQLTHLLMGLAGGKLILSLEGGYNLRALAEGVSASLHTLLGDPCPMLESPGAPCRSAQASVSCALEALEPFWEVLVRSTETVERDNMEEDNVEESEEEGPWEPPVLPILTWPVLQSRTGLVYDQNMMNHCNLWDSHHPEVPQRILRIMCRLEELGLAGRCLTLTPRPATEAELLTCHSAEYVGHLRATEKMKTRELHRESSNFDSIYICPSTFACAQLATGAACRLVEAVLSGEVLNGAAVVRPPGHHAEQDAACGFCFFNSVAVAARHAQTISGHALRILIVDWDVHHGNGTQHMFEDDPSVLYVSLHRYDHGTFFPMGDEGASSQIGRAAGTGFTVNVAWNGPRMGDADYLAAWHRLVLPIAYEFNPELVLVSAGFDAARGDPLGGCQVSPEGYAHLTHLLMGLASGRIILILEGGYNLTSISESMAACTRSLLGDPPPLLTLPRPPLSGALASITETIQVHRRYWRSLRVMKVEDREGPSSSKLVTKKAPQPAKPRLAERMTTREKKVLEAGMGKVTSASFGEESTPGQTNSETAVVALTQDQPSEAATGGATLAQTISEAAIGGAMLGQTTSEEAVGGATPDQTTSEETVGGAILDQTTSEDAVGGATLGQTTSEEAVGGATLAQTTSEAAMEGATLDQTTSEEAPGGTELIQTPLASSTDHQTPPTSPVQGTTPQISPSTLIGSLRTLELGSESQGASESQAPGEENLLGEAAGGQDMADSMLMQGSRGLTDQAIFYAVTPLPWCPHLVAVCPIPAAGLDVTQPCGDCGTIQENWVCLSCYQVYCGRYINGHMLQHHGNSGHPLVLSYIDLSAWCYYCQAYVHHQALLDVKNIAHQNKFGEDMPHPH
Outline: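 HDAC6 at 15 ng/well in Tris buffer pH 8.0 with MgCl2, BSA, NaCl and KCl. Ten 3-fold dilutions preincubated 5 min at room temperature, then 10 μM Ac-Leu-Gly-Lys(Ac)-AMC for 30 min at 37 °C. IC50 by normalized dose–response nonlinear fit; performed at least three times.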

Tubulin = Tubulin (Sus scrofa, UniProt P02554+P02550); test: Inhibition of pig brain tubulin polymerization by spectrometric method
Outline: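 Phosphocellulose-purified pig brain tubulin mixed with graded compound concentrations in PEM buffer (100 mM PIPES, 1 mM MgCl2, 1 mM EGTA) plus 1 mM GTP and 5% glycerol. Absorbance at 340 nm and 37 °C; plateau absorbance used to calculate IC50.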

B16-F10 [3] = test: Inhibition of cell migration in mouse B16-F10 cells assessed as reduction in wound area ratio measured at 50 nM incubated for 24 hrs by wound healing assay; type: functional; design: scale not given: the % may be the effect or the level left
Outline: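 Confluent B16-F10 monolayers, seeded overnight, were scratched with a pipette tip and washed to remove debris. Cells were then treated, and phase-contrast images were taken at 0 and 24 h. Migration distance or wound area measured manually against DMSO control; n = 3.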

B16-F10 [4] = test: Inhibition of colony formation in mouse B16-F10 cells assessed as reduction in number of colonies incubated for 24 hrs; type: functional, cell-based; settings: dose 25-100 nM, DDE = dose-dependent effect
Outline: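 1000 B16-F10 cells seeded and cultured 24 h at 37 °C, then exposed to compound for 24 h. Medium was then replaced and cells grown 10–14 days. Colonies fixed with 4% paraformaldehyde for 30 min, stained with 0.1% crystal violet for 15 min, and counted; n = 3 versus DMSO.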

B16-F10 [5] = test: Induction of cell cycle arrest in mouse B16-F10 cells assessed as accumulation of cells in G2/M phase at 100 nM measured after 48 hrs by PI/RNaseA staining based flow cytometry analysis (Rvb= 5.76%); type: functional
B16-F10 [6] = test: Induction of cell cycle arrest in mouse B16-F10 cells assessed as accumulation of cells in G2/M phase at 50 nM measured after 48 hrs by PI/RNaseA staining based flow cytometry analysis (Rvb= 5.76%); type: functional
B16-F10 [7] = test: Induction of apoptosis in mouse B16-F10 cells assessed as late apoptotic cells at 25 nM incubated for 48 hrs by Annexin V-FITC/PI analysis (reference value: 0.00 %); type: functional
B16-F10 [8] = test: Induction of apoptosis in mouse B16-F10 cells assessed as late apoptotic cells at 50 nM incubated for 48 hrs by Annexin V-FITC/PI analysis (reference value: 1.68 %); type: functional
B16-F10 [9] = test: Upregulation of AC-H3 in mouse B16-F10 cells incubated for 12 hrs by Western blot analysis; type: functional, cell-based; settings: dose 20-200 nM, DDE = dose-dependent effect
Outline: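 B16-F10 cells (5 × 10⁵/well) treated 12 h with DMSO or compound, lysed in RIPA buffer. 30 μg protein separated by SDS-PAGE and blotted onto PVDF. Blocked 5% BSA 2 h, primary antibody overnight at 4 °C, secondary 1.5 h. Ac-H3 probed, with histone H3 and GAPDH as loading controls; band density quantified; three independent experiments.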

[10] = Nephrotoxicity in C57BL/6 mouse assessed as effect on globulin GLO level in serum; type: toxicity; settings: in vivo

COc1cc(C(=O)c2csc(-c3ccc(NC(=O)CCCC(=O)Nc4ccccc4N)cc3)n2)cc(OC)c1OC
pIC50 (B16-F10 [1]): 7.15 | pIC50 [2]: 4.51 | IC50 (Tubulin): 12.2 µM | Activity (B16-F10 [3]): 17.63% | Activity (B16-F10 [4]): Dde | Activity (B16-F10 [5]): 83.26% | Activity (B16-F10 [6]): 66.32% | Activity (B16-F10 [7]): 0% | Activity (B16-F10 [8]): 32.3% | Activity (B16-F10 [9]): Dde | Activity [10]: Non-Toxic
